MEKK3 PB1 HTS: modulators of MEKK3-MEK5 PB1 binding, primary screen, biochemical, wildtype MEKK3, multiplex bead flow cytometry, Alexa488-MEK5. Mitogen-activated protein kinase kinase kinase 3 (Homo sapiens), Q99759. bead-based flow cytometry, Alexa488-MEK5 binding to MEKK3; actives lie on both sides; 0 = blocked by unlabeled MEK5, 100 = vehicle. binding response (% of control), % at 10 µM. actives 1.4% (n = 290,000);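 active = binding response more than 3 SD above or below the average of its plate-row segment, actives on both sides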;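 note: Alexa488 bead fluorescence after subtracting the streptavidin-only scavenger bead signal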
Target sequence (Q99759 whole entry, looked up): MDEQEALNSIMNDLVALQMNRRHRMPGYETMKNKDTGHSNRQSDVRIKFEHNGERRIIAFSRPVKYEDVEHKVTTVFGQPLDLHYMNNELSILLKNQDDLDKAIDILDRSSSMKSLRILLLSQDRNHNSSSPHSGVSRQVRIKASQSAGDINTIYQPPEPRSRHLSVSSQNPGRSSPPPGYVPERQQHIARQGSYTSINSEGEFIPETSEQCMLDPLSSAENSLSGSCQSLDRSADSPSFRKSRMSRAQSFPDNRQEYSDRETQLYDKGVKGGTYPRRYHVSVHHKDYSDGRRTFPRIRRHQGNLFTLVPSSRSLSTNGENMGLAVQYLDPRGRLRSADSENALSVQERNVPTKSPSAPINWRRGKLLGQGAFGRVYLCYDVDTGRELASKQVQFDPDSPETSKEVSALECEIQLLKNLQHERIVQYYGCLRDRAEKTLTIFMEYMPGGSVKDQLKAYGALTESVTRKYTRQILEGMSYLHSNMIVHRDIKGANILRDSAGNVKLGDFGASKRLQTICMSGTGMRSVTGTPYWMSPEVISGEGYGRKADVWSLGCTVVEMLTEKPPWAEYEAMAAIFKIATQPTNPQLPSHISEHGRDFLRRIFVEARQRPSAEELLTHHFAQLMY
Arr AP2 block: inhibitors of beta-arrestin/AP2 binding, primary screen, biochemical, GPCR trafficking, flow cytometry; beta-arrestin 1 C-terminal peptide binding to AP2 beta2-adaptin appendage (human); actives 0.31% (n = 340,000); FITC-arrestin peptide / GST-AP2 beads; AP2 beta2 appendage carries R879A mutation; AID 504490, 2011; inhibition, % at 10 µM;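 active = inhibition above a set limit, near 3 SD of compounds lacking own fluorescence, cut at about 54% in these data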;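 note: plate controls were DMSO wells for no effect and 5 µM unlabelled arrestin peptide for full effect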
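system = GST-tagged AP2 beta2-adaptin appendage (R879A) on 4 µm glutathione beads | reagent = FITC-labelled arrestin peptide probe, 50 nM final | schedule = compound with beads 12 min RT, then probe 1 h RT | signal = HyperCyt-sampled flow cytometry, FL1 channel, ex 488/em 535 nm | read-out = percent response from loss of bead-bound FITC fluorescence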
MEKK2 WT-MEK5: modulators of MEK5 binding to wildtype MEKK2, primary screen, biochemical, multiplex bead flow cytometry, Alexa488-MEK5; Mitogen-activated protein kinase kinase kinase 2 (Homo sapiens), Q9Y2U5; Alexa488-MEK5 binding to MEKK2 WT; actives lie on both sides; binding response (% of control), % at 10 µM; actives 1.1% (n = 290,000); AID 1531, 2009; in the data active = binding response below about 67% or above about 130%
MEKK2 mut-MEK5: MEK5 binding signal on mutant MEKK2 PB1, primary screen, biochemical, multiplex bead flow cytometry, Alexa488-MEK5; Alexa488-MEK5 binding to MEKK2 mutant; percent response, % at 10 µM; actives 0.35% (n = 290,000); AID 1530, 2009; in the data active = percent response above about 24%, passing the limit was not always enough
MEKK2wt confirm: modulators of MEK5 binding to wildtype MEKK2, confirmation, biochemical, single concentration, multiplex bead flow cytometry; shares compounds with MEKK3 PB1 HTS; binding response (% of control), % at 10 µM; actives 2.4% (n = 5,900); Alexa488-MEK5 binding to MEKK2 WT; actives lie on both sides; AID 1892, 2009; in the data active = binding response below about 16% or above about 210%; inactive = in between
MEKK2mut-MEK5: mutant MEKK2 PB1-MEK5 binding signal retest – biochemical, single concentration, multiplex bead flow cytometry, confirmation; shares compounds with MEKK3 PB1 HTS; Alexa488-MEK5 binding to MEKK2 mutant; percent response, % at 10 µM; actives 2% (n = 5,900); AID 1893, 2009; in the data active = percent response mostly above about 71%, no sharp cut-off; inactive = mostly below about 38%;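 note: higher means compound restores mutant binding toward wildtype level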
MEKK3 confirm: MEKK3 wild-type PB1 binding to MEK5, inhibitors, confirmation, biochemical, bead multiplex flow cytometry, single concentration, wildtype; shares compounds with MEKK3 PB1 HTS; AID 1894, 2009; actives 1.8% (n = 5,900); Alexa488-MEK5 binding to MEKK3; active compounds read low; binding response (% of control), % at 10 µM;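 active = binding response below 72% of control, or above a set upper limit, though filed actives all read lower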;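 note: 100% = DMSO only wells and 0% = binding blocked by excess unlabeled MEK5; lower values mean stronger disruption of MEK5 binding to MEKK3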
The depositor's hits bear a star; · = no result shown; [ ] = remark or other dose. Shown are actives, neighbours in structure and some others; about 2.3% of the full set was active somewhere.

SMILES	MEKK3 PB1 HTS	Arr AP2 block	MEKK2 WT-MEK5	MEKK2 mut-MEK5	MEKK2wt confirm	MEKK2mut-MEK5	MEKK3 confirm
Cc1ccc2n(n1)c(=O)c(Cc1ccccc1)c([O-])[n+]2-c1ccccc1	102	6	103	-2	·	·	·
Cc1ccc2nnnc(-c3ccccc3)c2c1	88	-4	54*[inhibitor]	-9	98	8	104
CCCC(CCC(=O)Nc1ccc(C(=O)OC)cc1)C(=O)O (configuration not stated)	125*	-2	124	13	98	-3	101
COc1ccc(N2CCN(C(=O)C3CCCN3S(=O)(=O)c3cccc4nsnc34)CC2)cc1 (configuration not stated)	96	-3	98	0	·	·	·
Cc1c(C)n(C)c2ccc(C(=O)NCCCN3CCOCC3)cc12	99	-5	103	6	·	·	·
COc1ccc(CCC(=O)O)cc1OC	101	-8	98	4	·	·	·
COCCNC(=O)Cn1c(=O)n(CCCCCC(=O)Nc2ccccc2)c(=O)c2sccc21	135*	23	107	1	104	1	103
CC(=O)Nc1cc(NC(C)=O)ncn1	48*[inhibitor]	14	57	9	99	-6	100
CC(C)Oc1ccc(C(=O)N2CCCc3ccccc32)cc1	123*	-4	117	7	102	2	105
Brc1ccc(Nc2ncnc3[nH]ncc23)cc1	73*[inhibitor]	27	68	-30	101	2	101
CCNc1nc(CN2CCOCC2)nc2sc3c(c12)CCC3	102	2	102	5	·	·	·
CCSCc1nnc(SCC(=O)Nc2ccc(OC)cc2)n1C	93	-27	93	-6	·	·	·
O=C(NCCC1=CCCCC1)C1CCN(S(=O)(=O)N2CCCC2)CC1	105	-5	104	1	·	·	·
CCOC(=O)c1ccc(-n2c(C)nc3c(cnn3-c3ccc(Cl)cc3)c2=O)cc1	99	1	98	-2	·	·	·
O=[N+]([O-])c1ccc(/C=C/C2=NN(c3ccccc3)C(c3ccco3)C2)cc1 (configuration not stated)	·	-104	·	·	·	·	·
CN(CC(=O)Nc1cccc2c1CCCC2)S(=O)(=O)c1ccccc1	80*[inhibitor]	7	88	-4	99	6	100
COc1cccc2c(N/N=C/c3ccccc3)cc(C)nc12	100	38	102	-3	·	·	·
Cc1ccccc1NC(=O)COC(=O)/C=C/c1cccc(C(F)(F)F)c1	96	3	99	-3	·	·	·
CCOC(=O)c1c(CN(C)C)n(-c2ccccc2)c2cc(Br)c(OC)cc12	119	25	112	1	·	·	·
COc1ccc2[nH]c(=O)c(CN(Cc3ccc4c(c3)OCO4)C(C)=O)cc2c1	98	2	99	0	·	·	·
CC(C)C(C(=O)Nc1ccc(S(N)(=O)=O)cc1)N1C(=O)c2ccccc2C1=O (configuration not stated)	56*[inhibitor]	19	70	-10	96	-4	101
COc1ccc(CN(C)C(=O)CSc2nnc(C3CC3)n2C2CC2)cc1	·	31	·	·	·	·	·
CCCNC(=O)NC(=O)CSc1nc2ccccc2c(=O)n1Cc1ccncc1	101	10	102	0	·	·	·
CC1C(c2ccccc2)N(C)CCC12NC(=O)NC2=O (configuration not stated)	4.0*[inhibitor]	14	6.0*[inhibitor]	-45	101	-1	105
CN(C)CCCN(C(=O)CCc1ccccc1)c1nc2ccc(F)cc2s1	129*	6	135	5	144	26	106
SMILES	MEKK3 PB1 HTS	Arr AP2 block	MEKK2 WT-MEK5	MEKK2 mut-MEK5	MEKK2wt confirm	MEKK2mut-MEK5	MEKK3 confirm
COc1ccc(S(=O)(=O)N2CCOCC2)cc1NC(=O)c1ccc2c(c1)OCO2	·	0	·	·	·	·	·
C/C(=N\NC(=O)c1ccc(-c2ccccc2)cc1)C1C(=O)c2ccccc2C1=O	47*[inhibitor]	21	47*[inhibitor]	-16	97	0	103
COc1cc(CCCN2C(=O)C(=O)NC[C@@H]2C(C)O)cc(OC)c1OC (some centres not stated)	2.0*[inhibitor]	9	2.0*[inhibitor]	4	102	-4	97
COc1cccc(NC(=O)CN2C(=O)c3cccnc3Oc3ccc(Cl)cc32)c1	101	8	98	0	·	·	·
COCCNC(=O)C(=O)NCC1OCCN1S(=O)(=O)c1ccc2c(c1)OCCO2 (configuration not stated)	129*	16	124	23	104	4	105
O=C(NCCCN1CCC(Cc2ccccc2)CC1)c1ccc2nc(N3CCOCC3)sc2c1	104	2	144*	9	147	17	101
O=C(Nc1ccc2c(c1)nc1n2CCN(C2CCCCC2)C1)c1ccco1	77	9	86	-10	·	·	·
CCCOc1ccc2c(c1)C(=NN=C(N)N)c1cc(OCCC)ccc1-2	99	-21	191*	32*	249*	88*	111
COc1ccc(/C=C2\SC(=S)N(CCC(=O)N3CCCCC3)C2=O)cc1	101	14	98	3	·	·	·
Cc1ccc(C)c(OCCC(=O)N2CCN(S(=O)(=O)c3ccc([N+](=O)[O-])cc3)CC2)c1	·	-9	·	·	·	·	·
Nc1c2c(nc3sc4c(c13)CCCCC4)CCCCC2	139*	2	111	1	107	2	101
Cc1ccc(C2CCN(C(=S)NC(C)C)C2)cc1 (configuration not stated)	48*[inhibitor]	-15	58	-40	99	2	101
CCOC(=O)Nc1cc(Br)c2c(c1)OCCO2	0.0*[inhibitor]	-4	-4.0*[inhibitor]	-20	103	1	104
COc1ccc(C(=O)NNC(=O)c2ccc(C(C)(C)C)cc2)cc1	1.0*[inhibitor]	-21	2.0*[inhibitor]	-46	102	-1	101
COCCN(C(=O)c1cc(CN2C(=O)c3ccccc3C2=O)ccc1OC)c1c(N)n(CC(C)C)c(=O)[nH]c1=O	·	-11	·	·	·	·	·
Cc1cccc(OCC(O)Cn2c(=N)n(Cc3ccccc3)c3ccccc32)c1 (configuration not stated)	95	-24	116	-2	·	·	·

Bioassay records as filed in PubChem BioAssay.
